Data as given in ChEMBL document CHEMBL1152227, “Structure-activity relationships of 1,4-dihydropyridines that act as enhancers of the vanilloid receptor 1 (TRPV1)” (Bioorg Med Chem, 2008).
Activity calls are given as the source filed them. No cut-off for these calls is given here.

Tests used:
[1] = molecular target: T1, Transient receptor potential cation channel subfamily V member 1 (Homo sapiens, UniProt Q8NER1); experiment: Agonist-enhancing activity in epsilon-epitope tagged TRPV1 receptor expressed in mouse NIH3T3 cells assessed as capsaicin-induced 45Ca2+ influx by microplate liquid scintillation counter; assay type: functional, cell-based
T1 sequence (Q8NER1 whole entry): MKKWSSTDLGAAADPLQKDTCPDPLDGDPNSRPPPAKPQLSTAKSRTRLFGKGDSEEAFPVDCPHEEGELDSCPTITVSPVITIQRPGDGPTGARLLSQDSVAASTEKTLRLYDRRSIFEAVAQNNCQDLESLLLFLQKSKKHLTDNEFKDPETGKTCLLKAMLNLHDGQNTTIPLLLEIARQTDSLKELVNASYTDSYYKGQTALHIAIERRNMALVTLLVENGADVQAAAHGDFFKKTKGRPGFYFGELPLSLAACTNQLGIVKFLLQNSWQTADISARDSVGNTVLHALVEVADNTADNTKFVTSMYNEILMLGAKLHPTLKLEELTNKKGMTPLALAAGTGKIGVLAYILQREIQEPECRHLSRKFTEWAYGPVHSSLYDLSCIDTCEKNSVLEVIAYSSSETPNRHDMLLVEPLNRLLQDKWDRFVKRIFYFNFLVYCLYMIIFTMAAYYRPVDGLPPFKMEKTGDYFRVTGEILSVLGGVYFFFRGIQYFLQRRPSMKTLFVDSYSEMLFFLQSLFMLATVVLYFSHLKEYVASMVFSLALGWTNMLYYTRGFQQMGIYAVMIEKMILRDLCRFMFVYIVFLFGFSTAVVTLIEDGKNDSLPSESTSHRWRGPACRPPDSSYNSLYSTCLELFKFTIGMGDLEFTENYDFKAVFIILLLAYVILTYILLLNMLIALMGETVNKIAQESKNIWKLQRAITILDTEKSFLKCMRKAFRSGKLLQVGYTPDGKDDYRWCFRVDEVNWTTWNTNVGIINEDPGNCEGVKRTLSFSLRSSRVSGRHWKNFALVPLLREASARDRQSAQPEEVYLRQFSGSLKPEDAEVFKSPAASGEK
Method in brief: (§1)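 Stable ε-tagged TRPV1 NIH3T3 cells. Uptake with capsaicin 2 µM, 10 min at 20°C, 0.5 µCi/well 45Ca2+ in Tris-HBSS pH 7.5. Compound up to 100 µM, 2% DMSO, from 5 mM stocks, duplicate wells per concentration. Data normalized to capsaicin-only wells (100%). Variable-slope fit gave EC50 and ΔEmax; compounds too weak to fit were given ΔEmax at the top concentration.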

[2] = molecular target: T1, Transient receptor potential cation channel subfamily V member 1; experiment: Agonist activity at epsilon-epitope tagged TRPV1 receptor expressed in mouse NIH3T3 cells assessed as effect on 45Ca2+ influx by microplate liquid scintillation counter; assay type: functional, cell-based
Method in brief: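 NIH3T3 cells stably expressing ε-tagged TRPV1 were seeded the day before and grown at 35°C. Test compound given without capsaicin, top concentration 100 µM, 2% DMSO. 45Ca2+ uptake run 10 min at 20°C in Tris-HBSS (pH 7.5) with ascorbate, 10 µM Ca2+ and 0.8 mM Mg2+. Cells were washed, lysed in RIPA and counted by scintillation.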

[3] = molecular target: Transient receptor potential cation channel subfamily V member 1 (Rattus norvegicus) (UniProt O35433); experiment: Agonist activity at TRPV1 receptor in E15 rat primary dorsal root ganglion cells assessed as effect on 45Ca2+ influx by microplate liquid scintillation counter; assay type: functional, tissue-based
Sequence of Transient receptor potential cation channel subfamily V member 1 (Rattus norvegicus) (O35433 whole entry, the tested form may be a part): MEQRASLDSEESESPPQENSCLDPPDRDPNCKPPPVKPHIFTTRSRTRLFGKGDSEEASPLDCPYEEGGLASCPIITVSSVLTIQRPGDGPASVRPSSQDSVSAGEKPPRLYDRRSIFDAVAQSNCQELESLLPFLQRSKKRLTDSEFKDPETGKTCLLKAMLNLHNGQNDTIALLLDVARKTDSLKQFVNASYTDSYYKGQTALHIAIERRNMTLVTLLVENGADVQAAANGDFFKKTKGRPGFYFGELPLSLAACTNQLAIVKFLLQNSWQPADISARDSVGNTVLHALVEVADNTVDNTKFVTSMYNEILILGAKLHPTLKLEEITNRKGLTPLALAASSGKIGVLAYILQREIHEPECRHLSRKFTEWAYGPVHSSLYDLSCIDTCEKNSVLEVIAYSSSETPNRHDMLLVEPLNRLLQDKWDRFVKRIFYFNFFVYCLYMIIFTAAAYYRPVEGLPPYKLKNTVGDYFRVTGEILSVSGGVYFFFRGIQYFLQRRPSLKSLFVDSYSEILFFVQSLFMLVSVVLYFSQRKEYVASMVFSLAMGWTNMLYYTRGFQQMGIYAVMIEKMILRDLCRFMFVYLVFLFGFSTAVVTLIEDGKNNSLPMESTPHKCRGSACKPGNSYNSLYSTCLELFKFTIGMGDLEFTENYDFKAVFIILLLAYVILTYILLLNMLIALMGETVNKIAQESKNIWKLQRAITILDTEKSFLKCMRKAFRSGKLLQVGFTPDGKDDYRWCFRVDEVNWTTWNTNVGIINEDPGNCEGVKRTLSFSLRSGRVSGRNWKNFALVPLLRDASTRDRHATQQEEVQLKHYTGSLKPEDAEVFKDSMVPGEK
Method in brief: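 DRGs from E15 rat embryos, enzymatically dissociated, grown 5–6 days at 35°C. Test compound given without capsaicin. 45Ca2+ uptake run 10 min at 20°C in Tris-buffered (pH 7.5) HBSS with 1 mM ascorbate, 10 µM CaCl2 and 0.8 mM MgCl2, with 0.5 µCi/well tracer. Cells were washed, lysed in RIPA and counted by scintillation.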

[4] = molecular target: T1, Transient receptor potential cation channel subfamily V member 1; experiment: Agonist-enhancing activity in epsilon-epitope tagged TRPV1 receptor expressed in mouse NIH3T3 cells assessed as capsaicin-induced 45Ca2+ influx at 100 uM by microplate liquid scintillation counter relative to capsaicin alone; assay type: functional, cell-based; method in brief: as §1
[5] = molecular target: T2, Adenosine receptor A3 (Rattus norvegicus) (UniProt P28647); experiment: Binding affinity to rat adenosine A3 receptor
T2 sequence (whole entry): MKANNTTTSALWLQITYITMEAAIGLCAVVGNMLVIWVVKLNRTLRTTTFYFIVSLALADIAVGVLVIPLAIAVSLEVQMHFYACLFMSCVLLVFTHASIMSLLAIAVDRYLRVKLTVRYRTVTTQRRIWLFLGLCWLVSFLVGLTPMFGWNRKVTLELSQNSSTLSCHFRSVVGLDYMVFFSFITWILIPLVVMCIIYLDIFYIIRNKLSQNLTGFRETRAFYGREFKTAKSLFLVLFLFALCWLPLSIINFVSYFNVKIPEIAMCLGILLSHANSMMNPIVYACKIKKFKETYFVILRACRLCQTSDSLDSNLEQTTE

[6] = molecular target: Transient receptor potential cation channel subfamily V member 1 (Rattus norvegicus) (UniProt O35433); experiment: Agonist-enhancing activity at TRPV1 receptor in E15 rat primary dorsal root ganglion cells assessed as capsaicin-induced 45Ca2+ influx by microplate liquid scintillation counter relative to capsaicin alone; assay type: functional, tissue-based
Method in brief: (§2)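 E15 rat DRG cultures grown 5–6 days at 35°C. Uptake with capsaicin ~0.5 µM, 10 min at 20°C, 0.5 µCi/well 45Ca2+ in Tris-HBSS pH 7.5. Compound up to 50 µM, 0.2% DMSO, from 25 mM stocks. Counts normalized to in-plate capsaicin-only wells (100%, 4 wells). Variable-slope sigmoid fit gave EC50, Hill slope and ΔEmax.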

[7] = molecular target: T3, Adenosine receptor A3 (Homo sapiens, UniProt P0DMS8); experiment: Binding affinity to human adenosine A3 receptor
T3 sequence (P0DMS8 whole entry): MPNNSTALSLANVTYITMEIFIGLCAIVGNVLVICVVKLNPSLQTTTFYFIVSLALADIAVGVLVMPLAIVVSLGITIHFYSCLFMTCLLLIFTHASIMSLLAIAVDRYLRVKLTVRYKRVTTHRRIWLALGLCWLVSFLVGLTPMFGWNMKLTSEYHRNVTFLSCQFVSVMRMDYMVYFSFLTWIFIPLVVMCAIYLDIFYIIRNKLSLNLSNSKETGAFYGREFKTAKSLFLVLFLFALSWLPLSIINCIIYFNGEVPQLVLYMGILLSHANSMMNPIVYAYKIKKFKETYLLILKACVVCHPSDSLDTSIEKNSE

[8] = molecular target: Transient receptor potential cation channel subfamily V member 1 (Rattus norvegicus) (UniProt O35433); experiment: Agonist-enhancing activity at TRPV1 receptor in E15 rat primary dorsal root ganglion cells assessed as capsaicin-induced 45Ca2+ influx by microplate liquid scintillation counter; assay type: functional, tissue-based; method in brief: as §2
[9] = molecular target: Transient receptor potential cation channel subfamily V member 1 (Rattus norvegicus) (UniProt O35433); experiment: Agonist-enhancing activity at TRPV1 receptor in E15 rat primary dorsal root ganglion cells assessed as increase in intracellular calcium levels at 10 uM by Fura-4F AM based fluorimetric method relative to capsaicin alone; assay type: functional, tissue-based
Method in brief: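 E15 rat DRG neurons on poly-ornithine/laminin coverslips, cultured 4–6 days. Loaded with 2.5 µM Fura-4F AM for 20 min at room temperature and perfused at 0.5 mL/min in pH 7.4 HEPES saline with ascorbate. Exposed 30 s to 200 nM capsaicin ± 10 µM compound, DMSO 0.04% in controls. 340/380 ratio read at 0.5 Hz and normalized to the 2-min baseline. Peak taken as the mean of 10 points, 3 coverslips per condition.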

| EC50 [1] [µM] | Activity [2] | Activity [3] | Emax [4] [%] | Activity [5] | Emax [6] [%] | Ki [7] [µM] | Activity [1] | Activity [8] | Activity [9] [%] | Compound |
| --- | --- | --- | --- | --- | --- | --- | --- | --- | --- | --- |
| 28.1 | inactive | inactive | 435 | inactive |  |  |  |  |  | CCOC(=O)C1=C(c2ccccc2)N=C(C)/C(=C(/O)SCC)C1CC (stereo unspecified) |
|  | inactive | inactive | 198 |  |  |  |  |  |  | CCOC(=O)C1=C(c2ccccc2F)NC(C)=C(C(=O)SCC)C1CC (racemic) |
| 22.4 | inactive | inactive | 364 | inactive | 318 |  |  |  |  | CCCC1C(C(=O)OCC)=C(c2ccccc2)N=C(C)/C1=C(/O)SCC (stereo unspecified) |
|  | inactive | inactive | 257 | inactive |  |  |  |  |  | CCOC(=O)C1=C(c2ccccc2)N=C(CC)/C(=C(/O)SCC)C1CC (stereo unspecified) |
|  | inactive | inactive | 148 | inactive |  | 2.09 |  |  |  | CCCC1=NC(c2ccccc2)=C(C(=O)OCC)C(CC)/C1=C(\O)SCC (stereo unspecified) |
| 21.8 | inactive | inactive | 446 |  | 198 |  |  |  |  | CCOC(=O)C1=C(c2cccc(F)c2)NC(C)=C(C(=O)SCC)C1CC (racemic) |
|  | inactive | inactive | 114 | inactive |  | 15.3 |  |  |  | CCOC(=O)C1=C(c2ccccc2)N=C(C)/C(=C(/O)OCC)C1C(OC)OC (stereo unspecified) |
| 21.3 | inactive | inactive | 626 | inactive |  | 4.58 |  |  | 13 | CCOC(=O)C1=C(c2ccccc2)N=C(C)/C(=C(/O)SCCOC)C1CC (stereo unspecified) |
|  | inactive | inactive | 177 |  |  |  |  |  |  | CCCC1C(C(=O)SCC)=C(C)NC(c2cccc(Cl)c2)=C1C(=O)OCC (racemic) |
|  | inactive | inactive | 116 |  |  |  |  |  |  | CCOC(=O)C1=C(c2ccc3ccccc3c2)NC(C)=C(C(=O)SCC)C1CC (racemic) |
|  | inactive | inactive | 383 | inactive |  |  |  |  |  | CCOC(=O)C1=C(c2ccccc2)N=C(C)/C(=C(/O)OCC)C1CC (stereo unspecified) |

Continued, compound first:

| Compound | EC50 [1] [µM] | Activity [2] | Activity [3] | Emax [4] [%] | Activity [5] | Emax [6] [%] | Ki [7] [µM] | Activity [1] | Activity [8] | Activity [9] [%] |
| --- | --- | --- | --- | --- | --- | --- | --- | --- | --- | --- |
| CCOC(=O)C1=C(c2ccc(F)cc2)NC(C)=C(C(=O)SCC)C1CC (racemic) | 28.4 | inactive | inactive | 409 |  |  |  |  |  |  |
| CCOC(=O)C1=C(c2ccccc2F)NC(C)=C(C(=O)SCc2ccccc2)C1CC (racemic) |  | inactive | inactive | 123 |  |  |  |  |  |  |
| CCOC(=O)C1=C(c2ccc(F)cc2)NC(C)=C(C(=O)SCC)C1C1CC1 (racemic) |  | inactive | inactive | 175 |  |  |  |  |  |  |
| CCOC(=O)C1=C(c2ccc([N+](=O)[O-])cc2)NC(C)=C(C(=O)SCCc2ccccc2)C1CC (racemic) |  | inactive | inactive | 101 |  | 117 |  |  |  |  |
| CCOC(=O)C1=C(c2ccc(C#N)cc2)NC(C)=C(C(=O)SCC)C1CC (racemic) |  | inactive | inactive | 129 |  |  |  |  |  |  |
| CCOC(=O)C1=C(c2ccc(F)cc2)NC(C)=C(C(=O)SCCc2ccccc2)C1CC (racemic) | 51.6 | inactive | inactive | 232 |  | 148 |  |  |  |  |
| CCOC(=O)C1=C(C)NC(c2cccc(Cl)c2)=C(C(=O)OCC)C1CC (racemic) | 17.1 | inactive | inactive | 347 |  | 259 |  |  |  |  |
| CCOC(=O)C1=C(C)NC(c2cccc(F)c2)=C(C(=O)OCC)C1CC (racemic) | 26.7 | inactive | inactive | 403 |  | 206 |  |  |  |  |
| CCOC(=O)C1=C(C2CCCCC2)NC(C)=C(C(=O)SCC)C1CC (racemic) |  | inactive | inactive | 87 |  |  |  |  |  |  |
| CCOC(=O)C1=C(c2ccc([N+](=O)[O-])cc2)NC(C)=C(C(=O)SCc2ccccc2)C1CC (racemic) |  | inactive | inactive | 98 |  |  |  |  |  |  |
| CCOC(=O)C1=C(c2cccc(Cl)c2)NC(C)=C(C(=O)SCCc2ccccc2)C1CC (racemic) |  | inactive | inactive | 194 |  |  |  |  |  |  |
| COC(=O)C1=C(C)NC(C)=C(C(=O)OCCN(C)Cc2ccccc2)C1c1cccc([N+](=O)[O-])c1 (stereo unspecified) |  |  |  |  |  |  |  | inactive | inactive |  |
| CO/C(O)=C1\C(C)=NC(C)=C([N+](=O)[O-])[C@H]1c1ccccc1C(F)(F)F |  |  |  |  |  |  |  | inactive | inactive |  |
| CCOC(=O)C1=C(c2ccccc2F)NC(C)=C(C(=O)SC(C)C)C1CC (racemic) |  | inactive | inactive | 124 |  |  |  |  |  |  |
| CCOC(=O)C1=C(C)NC(c2ccc(F)cc2)=C(C(=O)OCC)C1CC (racemic) | 29.2 | inactive | inactive | 372 |  | 175 |  |  |  |  |
| CCCC1C(C(=O)SCCc2ccccc2)=C(C)NC(c2ccccc2)=C1C(=O)OCC (racemic) | 27.6 | inactive | inactive | 360 |  | 231 |  |  |  |  |
| CCOC(=O)C1=C(c2ccccc2F)NC(C)=C(C(=O)SCCc2ccccc2)C1CC (racemic) |  | inactive | inactive | 117 |  |  |  |  |  |  |
